# HIV Env fusion – blocks HIV Env-driven cell-cell fusion; inhibition, % at 12.3 µM; hit rate 1.1% among 360,000; HeLa-JRFL Env/CEM21 cell fusion, luciferase; AID 651610;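 active means mean replicate inhibition score of at least 50 and every replicate individually at or above 50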;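 further: 0% = plate neutral controls and 100% = maraviroc near 300 nM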
# CFTR F508del cor – correctors of CFTR F508del function in bronchial epithelial cells | CFBE cells, YFP halide quenching; stimulated with forskolin plus potentiator P3; % fluorescence drop versus neutral controls | activity (quench increase), % at 7.58 µM | hit rate 0.36% among 350,000 | AID 720511;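 active means mean added fluorescence quench of at least 8% versus neutral control, with both replicates also reaching 8%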;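 further: cells transiently co-express mutant CFTR-F508del with the halide-sensitive YFP; corrector assay measuring rescue of mutant channel to the surface after 24 h compound exposure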
# rRNA inh HTS – inhibits bacterial ribosomal RNA function over humanized ribosomes. E. coli WT GFP vs humanized-ribosome RFP mutants, fluorescence, 24 h; active compounds read low; DMSO median 0, no signal -100. GFP signal change (wild-type ribosome), % (no concentration beside the values). hit rate 1.6% among 350,000;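 active means significant combined selectivity score with lowered wild-type GFP, culture density cut under 30%, mutant RFP and density less affected; inactive means any of these conditions unmet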
# INS-1E GSIS act – GLuc luminescence reporter in INS-1E cells, primary screen for activators of glucose-dependent secretion of insulin. INS-1E GLuc reporter insulin secretion, 2-3 h. activation, % at 16.6 µM. hit rate 0.61% among 370,000;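 active means lowest replicate activation of at least 40%, so every replicate reaches that level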;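 further: 0% = median of neutral control wells and 100% = median of IBMX positive control wells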
# miR-122 sensor – blocks miR-122 activity in Huh7 sensor cells; Huh7 miR-122 Renilla luciferase sensor, 48 h; neutral wells = 0, positive control = 100; activation (reporter increase), % at 12.5 µM; hit rate 0.3% among 340,000;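 active means mean replicate activation score at least 90 and every replicate individually at or above 90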;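 further: higher luciferase means less miR-122 activity so hits act as miR-122 inhibitors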
# Cneo AK release – causes C. neoformans cell lysis. adenylate kinase release luminescence, 4 h; normalised: neutral wells 0, clomiphene wells 100. lysis activity, % at 15 µM. hit rate 0.2% among 360,000. AID 651654;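 active means mean lysis activity across replicates of at least 80%, whatever share of replicates individually reach that level; inactive means mean lysis activity below 80%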
#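 Test system: log-phase Cryptococcus neoformans yeast cells; Quantity: yeast cell density of 5 × 10^6 cells/mL; Buffer or medium: YPD; Doses: single compound concentration per well; Timing: 4 h at 37 °C static, read 1 h later; Measured by: AK luminescence; Read-out basis: lysis from increased AK signal; Control set: Clomiphene as positive control.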
# Active calls of the source: *; nt = not tested or not shown; [ ] = remark or other dose. Only some compounds are listed: those with a hit (about 3.1% of all), similar ones and a draw of the others.
SMILES,HIV Env fusion,CFTR F508del cor,rRNA inh HTS,INS-1E GSIS act,miR-122 sensor,Cneo AK release
Cc1ccc(-c2csc(Nc3ccccn3)n2)cc1,-174.4,8.7*,-40.0,-9.5,-5.5,-25.3
COc1ccc(C(=O)NCC2CCN(C(=O)C(=O)c3cc4ccccc4o3)CC2)c(OC)c1,-0.4,-2.4,-13.2*,-16.0,nt,nt
C[C@H](CO)N1C[C@H](C)[C@H](CN(C)C(=O)c2cc(-c3ccccc3)on2)OCc2cn(nn2)CCCC1=O,nt,2.9,-0.2,7.4,3.0[16.7 µM],nt
Cc1ccc(-c2nc(CSCC(=O)N3CCN(C(=O)c4ccco4)CC3)c(C)o2)cc1,0.1,1.1,4.4,-12.5,-3.9,-3.9
COc1ccc(C(=O)n2cnc3ccccc32)cc1Br,9.8,nt,0.8,1.5,5.7,0.7
O=C(Nc1ccccc1)c1nc[nH]c1C(=O)NCCCNC(=O)c1[nH]cnc1C(=O)Nc1ccccc1,18.2,-0.2,25.2,12.5,-6.8,5.4
C[C@@H]1CCCCO[C@@H](CN(C)C(=O)c2ccncc2)[C@H](C)CN([C@@H](C)CO)C(=O)c2cc(NS(C)(=O)=O)ccc2O1,-7.6[16.7 µM],-0.1,4.4,4.6,-0.4[16.7 µM],1.1
CC(C)[C@@H]1C(=O)N[C@@H](c2ccc3c(c2)OCO3)C/C=C/C[C@H](C)Oc2ccccc2C(=O)N1C,nt,nt,-2.6,-11.7,nt,nt
Cc1ccc(C)c(S(=O)(=O)Nc2ccc3sc(C)nc3c2)c1,-12.1,nt,nt,nt,427.9*,-0.8
COc1cccc(NC(=O)c2nc(S(C)(=O)=O)ncc2Cl)c1,-7.5,-5.3,-1.7,54.4*,-21.0,-0.3
CCc1ccc(-c2nc(CN3CCC(C(=O)NCCc4ccc(OC)c(OC)c4)CC3)c(C)o2)cc1,68.4*,nt,nt,nt,-3.0,0.6
CC(C)NC(=O)Nc1cccc2c1O[C@@H](CN(C)C(=O)OC(C)(C)C)[C@@H](C)CN(C)C2=O,nt,nt,3.1,-9.5,nt,nt
CCCNC(=O)C[C@@H]1CC[C@@H]2[C@@H](COc3ccc(NC(=O)NCCC)cc3C(=O)N2C)O1,nt,0.6,3.4,5.0,nt,nt
C[C@@H]1CN([C@@H](C)CO)S(=O)(=O)c2ccc(-c3cccc(C(=O)N(C)C)c3)cc2O[C@H]1CN(C)C,-4.0[16.7 µM],-1.0,1.6,7.7,7.2[16.7 µM],-2.3
C[C@@H]1CN([C@@H](C)CO)S(=O)(=O)c2ccc(C#CC3CCCC3)cc2O[C@@H]1CN(C)Cc1cncnc1,-16.4[16.7 µM],-0.5,-8.2,-20.8,-6.4[16.7 µM],-5.1
C/C=C/c1ccc([C@H]2[C@@H](CO)N3CCCCN(C(=O)Nc4cc(F)ccc4F)C[C@@H]23)cc1,nt,0.7,-2.4,-17.0,9.1[16.7 µM],54.5
COc1ccc(CN2C[C@@H](O)COC[C@@H]3O[C@H](CC(=O)NCCN4CCCC4)CC[C@H]32)cc1,-6.9[16.7 µM],-0.7,-1.1,-4.0,-1.6[16.7 µM],1.1
CC(=O)n1cc(/C=N/NC(=O)c2ccccc2O)c2ccccc21,-6.1,-1.1,-25.4*,2.4,nt,-1.1
CCN(CC(=O)NCc1ccc(F)cc1)CC(=O)Nc1ccccc1-c1ccccc1,27.0,-1.3,-33.2*,-29.8,-1.8,0.9
O=C(CNc1ccc(F)cc1)c1ccccc1,106.1*,2.6,6.1,-2.0,nt,nt
COc1cccc(OCCNS(=O)(=O)c2ccccc2[N+](=O)[O-])c1,nt,-1.6,-21.6*,7.1,-1.7,-1.1
Cc1cc(SCC(=O)N2CCCC2=O)nc2ccccc12,58.1*,0.1,1.4,nt,-4.7,nt
Cc1ccc(NC(=O)CN(C(=O)N2CCN(C)CC2)S(=O)(=O)c2ccc(C)cc2)cc1,3.1,-5.6,4.7,44.6*,nt,0.7
O=C(/C=C/c1ccco1)Nc1cccc(C(=O)Nc2ccccc2C(=O)O)c1,88.1*,-2.1,-4.2,2.2,-1.5,-4.3
CCOC(=O)C1=C(CC)Nc2ccccc2N=C1NC(=O)c1cc(C)on1,nt,0.0,nt,-4.2,-2.5,1.9
SMILES,HIV Env fusion,CFTR F508del cor,rRNA inh HTS,INS-1E GSIS act,miR-122 sensor,Cneo AK release
CCCNC(=O)C[C@H]1CC[C@H]2[C@@H](COC[C@@H](O)CN2C(=O)c2ccccn2)O1,nt,-0.6,4.4,25.8,3.4[16.7 µM],1.0
CCC(=O)N1CC(=O)N2[C@@H](CO)[C@H](c3ccc(C#CC4CCCCC4)cc3)[C@@H]2C1,nt,2.7,5.3,-22.5,nt,nt
CCC(CC)C1C(C#N)=C(N)Oc2cc(C)oc(=O)c21 (centres undefined),nt,-2.5,-12.8,-0.6,nt,-1.4
O=C(Nc1ccc(F)cc1)N[C@H]1CC[C@@H](CC(=O)N2CCOCC2)O[C@H]1CO,-7.1[16.7 µM],3.1,1.4,-0.6,-1.0[16.7 µM],2.0
COC(=O)[C@@]1(Cc2ccc(F)cc2)[C@H]2c3cc(C(=O)N(C)C)n(CCO)c3C[C@H]2CN1C(=O)c1ccccc1,80.3*,6.8,20.5,-2.5,nt,nt
C[C@]1(C(=O)NCc2cc(F)cc(C(F)(F)F)c2)C=C[C@@H](Cc2ccccc2)N1C(=O)c1ccccc1,56.2*,0.5,4.3,-19.8,nt,5.3
O=C(NCc1ccc(F)cc1)[C@H]1N[C@H]2c3ccc(-c4ccccc4)c(=O)n3C[C@H]2[C@@H]1CO,nt,nt,-6.2,-10.7,nt,-3.8
COCCNC(=O)C[C@H]1C[C@H]2c3cc(NC(=O)c4ccc5c(c4)OCO5)ccc3O[C@H]2[C@@H](CO)O1,-13.2[16.7 µM],-1.4,0.7,-0.8,9.5[16.7 µM],-0.3
COc1ccc(C2=NS(=O)(=O)N(C)C(C(=O)N(C)Cc3ccccc3)=C2)cc1OC,-1.3,1.4,-19.9*,12.4,2.2,-1.8
COc1ccc2c3c(n(C)c2c1)[C@@H](CO)N(C)CC31CN(C(=O)NC(C)C)C1,nt,-0.3,6.0,1.5,nt,nt
O=C(COc1ccc(F)cc1Cl)Nc1cccc(S(=O)(=O)N2CCCCCC2)c1,nt,8.8*,0.1,2.4,nt,3.7
COc1cccc2cc(-c3ccnc(N)n3)oc12,-75.4,1.3,-32.3*,10.5,-5.9,6.7
COc1ccc(C=C(C(=O)O)c2ccc(OC)cc2)cc1,-8.3,0.1,-3.3,49.1*,-9.8,nt
O=C(COC(=O)c1n[nH]c2ccccc12)Nc1ccc([N+](=O)[O-])cc1,-13.6,nt,nt,-33.5,nt,nt
COCCNC(=O)C[C@@H]1CC[C@H]2[C@@H](COC[C@H](O)CN2Cc2cccc(-c3ccncc3)c2)O1,10.8[16.7 µM],-1.0,2.8,-0.6,-2.5[16.7 µM],108.5*
O=C(N/N=C/c1c[nH]c2ccccc12)C1CC1(c1ccccc1)c1ccccc1 (centres undefined),-27.5,nt,nt,-18.1,2.0,1.8
C[C@H](CO)N1C[C@H](C)[C@H](CN(C)Cc2ccc(Cl)c(Cl)c2)Oc2ccc(NC(=O)C3CCCCC3)cc2CC1=O,-7.1[16.7 µM],10.0*,-0.2,-8.0,-5.0[16.7 µM],2.8
C[C@H]1CN([C@@H](C)CO)C(=O)c2cccc(NC(=O)Nc3ccccc3)c2O[C@H]1CN(C)Cc1ccc(-c2ccccc2)cc1,-24.7[16.7 µM],1.8,-1.0,-18.8,5.2[16.7 µM],-1.5
Cc1cc(Oc2ccc(C#N)cc2)nc(NCc2ccccc2)n1,60.6*,nt,nt,nt,-6.0,-1.0
CCN(CC)c1ccc(NC(=O)COc2ccccc2C#N)cc1S(=O)(=O)Nc1ccccc1OC,-9.1,nt,8.9,-1.1,287.5*,2.6
